Rows were chosen to be rich in hits. Some 3.1% of all compounds tested hit in one or more screens of this group.
KCNQ1 pot = human KCNQ1 channel potentiation or activation; P51787; CHO-K1 KCNQ1, thallium flux FluxOR fluorescence; stronger effect = higher value; B-score at 10 µM; 310,000 compounds, 0.35% hits;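 active = fluorescence ratio B-score, a plate-corrected score, at least three library SD, with initial intensity B-score within 5 SD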
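Assay system: CHO-K1 cells stably expressing KCNQ1; Medium: assay buffer with matched DMSO; Also added: K+/Tl+ depolarizing stimulus; Dosing: single dose; Timing: dye 90 min, compound 20 min, room temperature; Measured by: kinetic FluxOR thallium fluorescence, 10-s 1-Hz baseline, 110-s post-stimulus read; Read-out: peak-minus-minimum fluorescence over initial fluorescence, negative-control normalized, B-scored.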
hERG protect = shields human hERG channel from block by proarrhythmic agents | Q12809 | CHO-hERG, FluxOR thallium flux, dofetilide IC70 present | activation (rescue from dofetilide block), less the hit threshold, % at 10 µM | 310,000 compounds, 0.51% hits | AID 1511;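 active = activation above the mean of controls blocked by dofetilide plus 5 SD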;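 also: thallium influx through hERG after potassium depolarization seen as dye fluorescence rise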
KCNQ1 block = human KCNQ1 channel inhibition. B-score at 10 µM. 310,000 compounds, 1.3% hits. AID 2642. CHO-K1 KCNQ1, FluxOR thallium flux fluorescence; stronger effect = higher value. P51787;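 active = compounds whose thallium flux B-score, printed positive for inhibition, exceeds three library SD while starting fluorescence stays within three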;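 also: channel opened by potassium depolarization with thallium stimulus after 20 min compound exposure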
KCNK3 block = human KCNK3 channel inhibition, primary screen; 340,000 compounds, 0.84% hits; CHO-KCNK3 thallium flux, FluxOR fluorescence; stronger effect = lower value; AID 602410; O14649; B-score at 10 µM;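 active = B-score under library mean minus 4 SD, starting fluorescence ratio at most library mean plus 5 SD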;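 also: more negative B-score means stronger inhibition of thallium flux through KCNK3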
KCNK9 block = inhibitors of human KCNK9 two-pore domain potassium channel | B-score at 10 µM | 310,000 compounds, 1.2% hits | Q9NPC2 | HEK293 KCNK9, FluxOR thallium flux fluorescence; stronger effect = lower value | AID 488922;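 active = ratio B-score over 3 SD below the library mean, with starting fluorescence within 5 SD of its mean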;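 also: negative B-score means less thallium flux so channel inhibition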
Target sequence (Q9NPC2 whole entry, looked up, the tested form may be a part): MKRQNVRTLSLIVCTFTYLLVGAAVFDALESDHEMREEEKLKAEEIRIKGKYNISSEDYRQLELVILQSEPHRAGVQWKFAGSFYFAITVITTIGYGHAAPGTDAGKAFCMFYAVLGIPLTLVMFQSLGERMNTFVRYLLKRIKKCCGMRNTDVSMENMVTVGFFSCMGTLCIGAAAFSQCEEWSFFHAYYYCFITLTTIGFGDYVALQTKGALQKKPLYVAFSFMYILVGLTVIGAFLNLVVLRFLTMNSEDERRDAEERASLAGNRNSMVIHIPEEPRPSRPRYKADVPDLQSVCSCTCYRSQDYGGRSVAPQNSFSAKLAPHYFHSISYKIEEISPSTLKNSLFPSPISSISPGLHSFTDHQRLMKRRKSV
KCNK9 inh conf = confirmation of human KCNK9 potassium channel inhibitors; shares compounds with KCNK9 block; HEK293 KCNK9 cells, FluxOR thallium flux fluorescence; inhibition, % at 10 µM; 4,900 compounds, 43% hits;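 active = thallium signal inhibited by more than 5 SD of the compound-free buffer control wells, on both duplicate plates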
Kir2-1 spec = selectivity of KCNK9 modulators against mouse Kir2.1. shares compounds with KCNK9 block. Kir2.1 cells, FluxOR thallium flux fluorescence. inhibition, % at 10 µM. 4,900 compounds, 4% hits. AID 492993;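 active = thallium signal drop more than 5 SD beyond the mean of the no-compound control wells, seen in both duplicate plates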;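 also: signal is fluorescence rise after thallium addition divided by baseline fluorescence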
HEK293 Tl ctr = second check of KCNK9 modulator effects in non-induced HEK293 cells. FluxOR thallium flux. 4,900 compounds, 40% hits. inhibition, % at 10 µM. shares compounds with KCNK9 block. AID 492997;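 active = thallium signal drop beyond 5 SD of the untreated control mean, on both duplicate plates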
A number is an active result; - = inactive; . = no result given.

SMILES | KCNQ1 pot | hERG protect | KCNQ1 block | KCNK3 block | KCNK9 block | KCNK9 inh conf | Kir2-1 spec | HEK293 Tl ctr
O=C(CSc1ccc2ccccc2n1)c1ccc2c(c1)OCO2 | - | - | - | - | -8.31 | 39.0% | - | 36.5%
COc1cc2c(cc1OC)-c1nnc(-c3ccco3)n1C1(CCCC1)C2 | - | - | - | - | -13 | 46% | - | 28%
COc1cc(OC)c(C(=O)OCC(=O)N2CCN(S(=O)(=O)c3ccc(C)cc3C)CC2)cc1OC | . | . | . | - | . | . | . | .
NC(=S)c1ccc[n+]([O-])c1 | . | . | . | - | . | . | . | .
CCOc1ccc(NC(=O)c2ccccc2OCC(=O)c2ccccc2)cc1 | - | - | - | - | -14 | 42% | - | -
O=C1/C(=C/c2cccc(F)c2)SC(=S)N1NS(=O)(=O)c1ccccc1 | - | - | - | - | - | - | - | -
OC(COCc1ccco1)CN1CCN(C(c2ccccc2)c2ccccc2)CC1 (stereo unspecified) | - | - | - | - | - | . | . | .
CCCCSc1nnc2n(CCc3ccccc3)c(=O)c3c4c(sc3n12)COC(C)(C)C4 | - | - | - | - | - | - | - | -
CC(C)(C)OC(=O)N1CCC(C(=O)Nc2cccc(C(=O)NCCCCc3ccccc3)c2)CC1 | . | . | . | - | . | . | . | .
CN(C(=O)C1CCC(=O)N(C2CC2)C1)C1CCCCC1 (stereo unspecified) | - | - | - | - | - | . | . | .
O=C(Cc1ccc(NC(=O)C2CCN(C(=O)c3ccccc3)CC2)cc1)Nc1cccc(C(=O)N2CCCC2)c1 | . | . | . | - | . | . | . | .
O=[N+]([O-])c1ccc(O)c(/C=N/n2c(CO)nc3ccccc32)c1 | - | - | - | - | - | . | . | .
CCC1=NN(C(=O)c2cccc(Br)c2)C(O)(c2ccc(Br)cc2)C1 (stereo unspecified) | - | - | 8 | - | -10 | 42% | - | 26%
Cc1cccc(-n2nc(C(=O)Nc3ccccc3)n3c(=O)cc(-c4ccccc4)nc23)c1 | - | - | - | - | - | - | - | -
Cc1ccc(Cn2c(SCC(=O)N/N=C/c3ccc(C)o3)nc3ccccc32)cc1 | - | - | - | - | -20.8 | 55.0% | - | 41.0%
Cc1c(Cl)cccc1NC(=O)COC(=O)c1c2c(nc3ccccc13)CCN(Cc1ccccc1)C2 | - | - | - | - | -12 | 60% | - | 32%
CC(Oc1ccc(Cl)cc1Cl)C(=O)OCC(=O)c1c(N)n(C)c(=O)n(C)c1=O (stereo unspecified) | . | . | . | - | . | . | . | .
CC(=O)c1cccc(NC(=O)c2cc(=O)[nH]c3ccc(S(=O)(=O)N4CCOCC4)cc23)c1 | . | . | . | - | . | . | . | .
C[C@H](CO)N1C[C@H](C)[C@@H](CN(C)Cc2ccc(-c3ccccc3)cc2)Oc2c(NS(=O)(=O)c3cccs3)cccc2C1=O | . | . | . | - | . | . | . | .
COc1ccc(C(=O)Nc2ccccc2C(=O)N/N=C/c2cccc3ccccc23)cc1 | - | - | - | - | -8.5 | 61% | - | 37%
CCOc1ccccc1C(=O)Nc1ccc(C(=O)c2ccccc2)cc1 | - | - | - | - | -13 | 76% | - | 32%
COC(=O)c1cn(NC(=O)CC2CCCCC2)c(=O)c2ccccc12 | - | - | - | - | - | . | . | .
O=C1CC(c2ccc3ccccc3c2)NN1 (stereo unspecified) | . | . | . | - | . | . | . | .
CC(=O)N1N=C(c2ccccc2)CC1c1cn(Cc2ccccc2)c2ccccc12 (stereo unspecified) | - | - | - | - | -8.4 | 38% | - | 34%
CC(C)=CCc1c(O)ccc(C2COc3c(CC=C(C)C)c(O)cc(O)c3C2=O)c1O (stereo unspecified) | - | - | - | - | -24 | 66% | - | 28%
SMILES | KCNQ1 pot | hERG protect | KCNQ1 block | KCNK3 block | KCNK9 block | KCNK9 inh conf | Kir2-1 spec | HEK293 Tl ctr
Cc1ccc(NC(=O)CN2C(=O)NC(C)(CC(C)C)C2=O)c(Br)c1 (stereo unspecified) | . | . | . | - | . | . | . | .
Cc1ccc(NC(=O)c2cccc(S(=O)(=O)N(C)C3CCCCC3)c2)nc1 | - | - | - | - | - | . | . | .
CCOC(=O)C(NC(=O)c1cccc(Cl)c1)(Nc1nnc(C)s1)C(F)(F)F (stereo unspecified) | - | - | - | - | - | . | . | .
O=C1NN(c2ccc(F)c(Cl)c2)C(=O)/C1=C\c1cccc(OC(=O)c2cccs2)c1 | - | - | - | - | - | - | - | -
COC(=O)C1=C(C)N=C2SC(C#N)=C(N)N2C1c1cccc(OC)c1 (stereo unspecified) | - | - | - | - | - | . | . | .
COc1ccccc1NC(=O)Nc1nn(C)c2cccc(OC)c12 | - | - | - | - | -11 | 48% | - | 27%
O=C(O)c1cc([N+](=O)[O-])ccc1C(=O)Nc1ccccc1 | - | - | - | - | - | . | . | .
Cc1ccc(S(=O)(=O)NC(=O)Nc2cccc(S(=O)(=O)N(C)C)c2)cc1 | . | . | . | - | . | . | . | .
CC(=O)OCCCN(C)CC/C=C1/c2ccccc2CSc2ccccc21 | - | - | - | - | - | - | - | -
Cc1ccc(NC(=O)O/N=C2\CCCCC2c2ccc([N+](=O)[O-])cc2[N+](=O)[O-])cc1 (stereo unspecified) | - | - | - | - | -10 | 65% | - | 32%
CC(C)c1ccccc1NC(=S)NCC1(N(C)C)CCCCC1 | - | - | - | - | - | . | . | .
O=C(Nc1cccnc1Cl)c1ccc(Cl)cc1 | - | - | - | - | - | . | . | .
CCOC(=O)C1(CCOc2ccccc2)CCN(Cc2cccn2-c2ncccn2)CC1 | - | - | - | - | - | - | - | -
N#Cc1cccc2cccc(S(=O)(=O)N3CCOCC3)c12 | . | . | . | - | . | . | . | .
CC(c1ccccc1)C1C(C#N)=C(N)SC(N)=C1C#N (stereo unspecified) | - | - | - | - | - | . | . | .
COCCNC(=O)c1cc2cc3ccc(OC)cc3nc2o1 | - | - | - | - | - | . | . | .
Cc1nn(-c2ccccc2)c(Cl)c1/C=N/NC(=O)OC(C)(C)C | - | - | - | - | -11.4 | 49.0% | - | -
CCOc1ccccc1C1NC(=O)c2ccccc2N1 (stereo unspecified) | . | . | . | - | . | . | . | .
CC(=O)NC(=S)Nc1ccc(S(=O)(=O)N(C)Cc2ccccc2)cc1 | - | - | - | - | - | . | . | .
COc1ccc(Cn2nc(-c3ccccc3)c(N3CCCCC3)cc2=O)cc1 | - | - | 7 | - | -17 | - | - | 28%
Cc1ccc(NC(=O)COC(=O)CCc2c(C)nc3ncnn3c2C)cc1 | . | . | . | - | . | . | . | .
CCCOc1ccc(C(=O)NNC(=S)NC(=O)c2ccccc2[N+](=O)[O-])cc1 | - | - | - | - | - | . | . | .
Cc1ccc(CN2CCCN(Cc3c(C)cc(C)cc3C)S2(=O)=O)cc1 | - | - | - | - | - | - | - | -
CCOCCCNC(C(=O)Nc1ccc(OC)c(Cl)c1)c1ccccc1 (stereo unspecified) | - | - | - | - | - | . | . | .
